Experimental data: ChEMBL document CHEMBL2177069, “Novel peptidomimetic compounds containing redox active chalcogens and quinones as potential anticancer agents” (Eur J Med Chem, 2012)
Calls of active or inactive are those of the source. The calls are words filed in the database; no cut-off is given here.

What was measured:
A-431 [1] = experiment: Cytotoxicity against human A431 cells after 24 hrs by MTT assay; assay type: functional, cell-based; settings: A-431, 24 h
Method in brief: (§1)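 MTT assay. Cells were seeded at 50,000 cells/mL in medium with 10% fetal calf serum and grown for two days at 37 °C, 10% CO2. Serial dilutions of compound were then added for 24 h. MTT was added (final 0.5 mg/mL) for 2 h, and the formazan was pelleted, washed, dissolved in isopropanol with 0.4% HCl and read at 590 nm. IC50 is the concentration giving 50% of untreated-control absorbance, taken from dose-response curves; mean of two parallel experiments.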

HUVEC [2] = experiment: Induction of oxidative stress in human HUVEC cells assessed as increase in superoxide free radical production after 1 hr by DHE-based by fluorescence spectrophotometric analysis; assay type: cell-based
Method in brief: (§2)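 Cells were seeded at 10^5 per well and given graded compound concentrations for 1 h. They were then loaded with DHE or DCF probe for 30 min in the dark. Fluorescence was read immediately: DHE ex 540/em 600 nm; DCF ex 485/em 528 nm. Results were expressed as arbitrary units per 10^5 cells.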

HUVEC [3] = experiment: Cytotoxicity against human HUVEC cells after 24 hrs by MTT assay; assay type: cell-based; method in brief: as §1
Saccharomyces cerevisiae [4] = experiment: Growth inhibition of SOD1-deficient Saccharomyces cerevisiae YJR104C mutant at 20 ug/disc after 24 to 48 hrs by agar diffusion assay; assay type: functional; settings: read-out: DIZ
Method in brief: (§3)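 S. cerevisiae deletion mutants or wild type grown on YPD, seeded into liquid agar medium at an optical density of 0.1. 6 mm paper discs soaked with methanolic compound solution were placed on the plates and incubated at 30 °C. Growth was checked after 1 and 2 days, and the inhibition zone diameter was recorded in mm.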

Saccharomyces cerevisiae [5] = experiment: Growth inhibition of RCK1-deficient Saccharomyces cerevisiae YGL158W mutant at 20 ug/disc after 24 to 48 hrs by agar diffusion assay; assay type: functional; settings: read-out: DIZ; method in brief: as §3
Saccharomyces cerevisiae [6] = experiment: Growth inhibition of GTT2-deficient Saccharomyces cerevisiae YLL060C mutant at 20 ug/disc after 24 to 48 hrs by agar diffusion assay; assay type: functional; settings: read-out: DIZ; method in brief: as §3
Saccharomyces cerevisiae [7] = experiment: Growth inhibition of wild type Saccharomyces cerevisiae BY4741 at 20 ug/disc after 24 to 48 hrs by agar diffusion assay; assay type: functional; settings: read-out: DIZ; method in brief: as §3
Saccharomyces cerevisiae [8] = experiment: Growth inhibition of UFD2-deficient Saccharomyces cerevisiae YDL190C mutant at 20 ug/disc after 24 to 48 hrs by agar diffusion assay; assay type: functional; settings: read-out: DIZ; method in brief: as §3
Saccharomyces cerevisiae [9] = experiment: Growth inhibition of SOD2-deficient Saccharomyces cerevisiae YHR008C mutant at 20 ug/disc 24 to 48 hrs by agar diffusion assay; assay type: functional; settings: read-out: DIZ; method in brief: as §3
MCF7 [10] = experiment: Cytotoxicity against human MCF7 cells after 24 hrs by MTT assay; assay type: functional, cell-based; settings: MCF7, 24 h; method in brief: as §1
HUVEC [11] = experiment: Induction of oxidative stress in human HUVEC cells assessed as increase in hydrogen peroxide free radical production after 1 hr by DCF-based fluorescence spectrophotometric analysis; assay type: cell-based; method in brief: as §2
Saccharomyces cerevisiae [12] = experiment: Growth inhibition of COX17-deficient Saccharomyces cerevisiae YLL009C mutant at 20 ug/disc after 24 to 48 hrs by agar diffusion assay; assay type: functional; settings: read-out: DIZ; method in brief: as §3
Saccharomyces cerevisiae [13] = experiment: Growth inhibition of GSH2-deficient Saccharomyces cerevisiae YOL049W mutant at 20 ug/disc after 24 to 48 hrs by agar diffusion assay; assay type: functional; settings: read-out: DIZ; method in brief: as §3
Saccharomyces cerevisiae [14] = experiment: Growth inhibition of WSC4-deficient Saccharomyces cerevisiae YHL028W mutant at 20 ug/disc 24 to 48 hrs by agar diffusion assay; assay type: functional; settings: read-out: DIZ; method in brief: as §3
A-431 [15] = experiment: Induction of oxidative stress in human A431 cells assessed as increase in hydrogen peroxide free radical production after 1 hr by DCF-based fluorescence spectrophotometric analysis; assay type: functional, cell-based; method in brief: as §2
Saccharomyces cerevisiae [16] = experiment: Growth inhibition of POS5-deficient Saccharomyces cerevisiae YPL188W mutant at 20 ug/disc after 24 to 48 hrs by agar diffusion assay; assay type: functional; settings: read-out: DIZ; method in brief: as §3
A498 = experiment: Cytotoxicity against human A498 cells after 24 hrs by MTT assay; assay type: functional, cell-based; settings: A498, 24 h; method in brief: as §1
Saccharomyces cerevisiae [17] = experiment: Growth inhibition of PST2-deficient Saccharomyces cerevisiae YDR032C mutant at 20 ug/disc 24 to 48 hrs by agar diffusion assay; assay type: functional; settings: read-out: DIZ; method in brief: as §3
[18] = Cytotoxicity against human PHF cells after 24 hrs by MTT assay; assay type: cell-based; method in brief: as §1
A-431 [19] = experiment: Induction of oxidative stress in human A431 cells assessed as increase in superoxide free radical production after 1 hr by DHE-based by fluorescence spectrophotometric analysis; assay type: functional, cell-based; method in brief: as §2
MCF7 [20] = experiment: Induction of Cell cycle arrest in human MCF7 cells assessed as S phase cells at IC50 concentration after 24 hrs by PI-staining based flow cytometric analysis (reference value: 19%); assay type: functional
Method in brief: (§4)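 MCF-7 cells (10^6) were treated for 24 h, with methanol as the vehicle control. Cells were fixed in cold 70% methanol at 4 °C for one day, washed with PBS, and permeabilized with 0.1% saponin in PBS. They were stained with propidium iodide plus RNase for 30 min. DNA content was read by flow cytometry, giving percentages of cells per cell-cycle phase.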

MCF7 [21] = experiment: Induction of Cell cycle arrest in human MCF7 cells assessed as G2/M phase cells at IC50 concentration after 24 hrs by PI-staining based flow cytometric analysis (reference value: 13%); assay type: functional; method in brief: as §4
MCF7 [22] = experiment: Induction of Cell cycle arrest in human MCF7 cells assessed as G0/1 phase cells at IC50 concentration after 24 hrs by PI-staining based flow cytometric analysis (reference value: 68%); assay type: functional; method in brief: as §4
MCF7 [23] = experiment: Induction of oxidative stress in human MCF7 cells assessed as decrease in GSH level at 5 uM after 1 hr by DTNB assay relative to control; assay type: functional; parameters: scale not given: the % may be the effect or the level left
Method in brief: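 MCF-7 cells (10^6) were treated for 1 h at 37 °C, trypsinized, and washed twice with cold PBS. GSH was extracted with chilled 5% metaphosphoric acid at 4 °C for 2 h, then the lysate was centrifuged. Supernatant was mixed with 0.2 M sodium phosphate pH 8.0 and 0.04 mM DTNB for 10 min at room temperature. Absorbance was read at 412 nm against a reagent blank, and GSH was quantified from a standard curve.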

Row | Compound | IC50 (A-431 [1]) [µM] | Activity (HUVEC [2]) | IC50 (HUVEC [3]) [µM] | zone of inhibition at 20 µg/disc (Saccharomyces cerevisiae [4]) [mm] | zone of inhibition at 20 µg/disc (Saccharomyces cerevisiae [5]) [mm] | zone of inhibition at 20 µg/disc (Saccharomyces cerevisiae [6]) [mm] | zone of inhibition at 20 µg/disc (Saccharomyces cerevisiae [7]) [mm] | zone of inhibition at 20 µg/disc (Saccharomyces cerevisiae [8]) [mm] | zone of inhibition at 20 µg/disc (Saccharomyces cerevisiae [9]) [mm] | IC50 (MCF7 [10]) [µM] | Activity (HUVEC [11]) | zone of inhibition at 20 µg/disc (Saccharomyces cerevisiae [12]) [mm] | zone of inhibition at 20 µg/disc (Saccharomyces cerevisiae [13]) [mm] | zone of inhibition at 20 µg/disc (Saccharomyces cerevisiae [14]) [mm] | zone of inhibition at 20 µg/disc (Saccharomyces cerevisiae [16]) [mm] | IC50 (A498) [µM] | zone of inhibition at 20 µg/disc (Saccharomyces cerevisiae [17]) [mm] | IC50 [18] [µM] | other results
1 | CC1=C(SCCC(=O)OC(CC[Se]c2ccccc2)C(=O)NCCCCCC(=O)OCc2ccccc2)C(=O)c2ccccc2C1=O (centres undefined) | > 100 | Non-toxic | 17 | 13 | 0 | 17 | 0 | 0 | 12 | 19 | Non-toxic | 0 | 0 | 11 | 0 | > 100 | 11 | 21 | Activity (A-431 [15]): Active
2 | CC1=C(SCCC(=O)OC(CC[Se]c2ccccc2)C(=O)NC(C)(C)C)C(=O)c2ccccc2C1=O (centres undefined) | > 100 | Non-toxic | 13 | 10 | 0 | 0 | 0 | 10 | 0 | 26 | Non-toxic | 10 | 0 | 11 | 0 | > 100 | 12 | 11 | Activity (A-431 [19]): Active
3 | CC1=C([Se]CC(OC(=O)c2ccc(-c3c4nc(c(-c5ccccc5)c5ccc([nH]5)c(-c5ccccc5)c5nc(c(-c6ccccc6)c6ccc3[nH]6)C=C5)C=C4)cc2)C(=O)NC(C)(C)C)C(=O)c2ccccc2C1=O (centres undefined) | > 100 |  | > 100 |  |  |  |  |  |  | > 100 |  |  |  |  |  | > 100 |  | > 100 | 
4 | CC1=C(SCCC(=O)OC(C[Se]C2=C(C)C(=O)c3ccccc3C2=O)C(=O)NC(C)(C)C)C(=O)c2ccccc2C1=O (centres undefined) | 1 |  | 1 |  |  |  |  |  |  | 3 |  |  |  |  |  | 3 |  |  | 
5 | CC(C)(C)NC(=O)COC(=O)c1ccc(-c2c3nc(c(-c4ccccc4)c4ccc([nH]4)c(-c4ccccc4)c4nc(c(-c5ccccc5)c5ccc2[nH]5)C=C4)C=C3)cc1 | > 100 |  | > 100 |  |  |  |  |  |  | > 100 |  |  |  |  |  | > 100 |  | > 100 | 
6 | CC1=C(SCCC(=O)OC(C[Se]c2ccccc2)C(=O)NCCCCCC(=O)OCc2ccccc2)C(=O)c2ccccc2C1=O (centres undefined) | > 100 |  | 23 | 18 | 0 | 0 | 0 | 0 | 13 | 10 |  | 0 | 0 | 12 | 0 | > 100 | 12 | 50 | 
7 | CC1=C([Se]CC(OC(=O)[C@@H](CSSC(C)(C)C)NC(=O)OC(C)(C)C)C(=O)NC(C)(C)C)C(=O)c2ccccc2C1=O (some centres undefined) | 2 | Non-toxic | 2 | 21 | 14 | 20 | 0 | 0 | 18 | 3 | Non-toxic | 14 | 14 | 20 | 11 | 5 | 11 | 4 | Activity (MCF7 [20]): 3.9%; Activity (MCF7 [21]): 1.6%; Activity (MCF7 [22]): 95%; Activity (A-431 [15]): Active; Activity (MCF7 [23]): 46%
8 | CC1=C(SCCC(=O)OC(C[Se]c2ccccc2)C(=O)NC(C)(C)C)C(=O)c2ccccc2C1=O (centres undefined) | 7 |  | 34 | 15 | 9 | 12 | 0 | 0 | 12 | 14 |  | 0 | 9 | 11 | 9 | > 100 | 12 | 26 | 
9 | CC(C)(C)NC(=O)C(C[Se]c1ccccc1)OC(=O)c1ccc(-c2c3nc(c(-c4ccccc4)c4ccc([nH]4)c(-c4ccccc4)c4nc(c(-c5ccccc5)c5ccc2[nH]5)C=C4)C=C3)cc1 (centres undefined) | > 100 |  | > 100 |  |  |  |  |  |  | > 100 |  |  |  |  |  | > 100 |  | > 100 | 
10 | CC1=C([Se]CC(OC(=O)CNC(=O)OC(C)(C)C)C(=O)NCCCCCC(=O)OCc2ccccc2)C(=O)c2ccccc2C1=O (centres undefined) | 5 |  | 36 | 20 | 0 | 18 | 0 | 0 | 25 | 4 |  | 0 | 0 | 14 | 0 | 7 | 11 | 6 | Activity (MCF7 [23]): 76%
